Bioassay records: PubChem BioAssay, Broad Institute
SIRT5 block – SIRT5 desuccinylase inhibitors, primary screen, biochemical, fluorescence imaging, single point, set 5. NAD-dependent protein deacylase sirtuin-5, mitochondrial (Homo sapiens), Q9NXA8. Purified SirT5, succinyl-peptide AMC, trypsin-coupled fluorescence. inhibition, % at 15 µM. 330,000 tested, 1.1% active. AID 652115, 2013; in the data active means inhibition above about 15%
Target sequence (Q9NXA8 whole entry, looked up): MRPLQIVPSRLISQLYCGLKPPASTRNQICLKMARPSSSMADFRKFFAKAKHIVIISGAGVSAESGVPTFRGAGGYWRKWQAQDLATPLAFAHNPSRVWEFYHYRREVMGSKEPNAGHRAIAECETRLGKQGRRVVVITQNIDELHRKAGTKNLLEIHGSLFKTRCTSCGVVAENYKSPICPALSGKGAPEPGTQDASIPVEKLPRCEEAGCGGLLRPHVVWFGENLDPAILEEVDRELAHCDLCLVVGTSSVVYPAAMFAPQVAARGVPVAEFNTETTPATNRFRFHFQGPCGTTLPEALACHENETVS
E-sel inducer – E-selectin induction in HUVECs, primary screen, imaging, HUVEC, immunofluorescence imaging, single point | AID 686992, 2013 | normalized: neutral wells 0, TNF-alpha wells 100 | activation, % at 7.58 µM | 260,000 tested, 0.37% active;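 active means mean E-selectin-positive cell signal at least 10% of the positive control, reached in at least 60% of replicates, without over 20% cell loss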
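Material: HUVEC primary endothelial cells; Amount: 3,000 cells per well; Dosing: single concentration; Medium: EGM-2 growth medium on 0.1% gelatin-coated wells; Read-out basis: percent E-selectin-positive cells; Signal: immunofluorescence imaging; Control set: TNF-alpha, DMSO.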
DENV2 CPE rescue – inhibitors of DENV2 cytopathic effect, primary screen, cell-based, plate reader, single concentration | DENV2-infected cells, cytopathic effect rescue | CPE inhibition, % at 9.99 µM | 350,000 tested, 1.7% active; in the data active means CPE inhibition above about 20%, passing the limit was not always enough; tested in BHK-21 cells;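 further: 0% = median of neutral control wells and 100% = median of positive control wells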
Active calls of the source: *; nt = not tested or not shown. Only some compounds are listed: those with a hit (about 2.8% of all), similar ones and a draw of the others.

SMILES	SIRT5 block	E-sel inducer	DENV2 CPE rescue
C[C@@H]1CN([C@@H](C)CO)C(=O)Cc2cc(NS(=O)(=O)c3ccccc3)ccc2O[C@@H]1CN(C)Cc1ccc(-c2ccccc2)cc1	11	0	44*
Cc1ccc(C)c(S(=O)(=O)Nc2ccc(S(=O)(=O)Nc3ncccn3)cc2)c1	-5	1	2
CCNC(=S)N1CCC(C(=O)c2ccc(Cl)cc2)CC1	2	2	3
COc1ccc(S(=O)(=O)Nc2ccc3c(c2)C(=O)N([C@@H](C)CO)C[C@@H](C)[C@@H](CN(C)C(=O)c2ccccc2)OCCCC[C@@H](C)O3)cc1	-1	0	-2
CC(C)(C)Cc1c(-c2ccc(Br)cc2)nc2ccc(Br)cn12	4	0	101*
COC(=O)[C@@H]1[C@@H](CO)[C@@H]2Cn3c(ccc(C4=CCCC4)c3=O)[C@@H]2N1C(=O)C1CCC1	-10	0	-7
CO[C@@H]1CN(C)C(=O)c2ccc(NC(=O)C3CCC3)cc2OC[C@@H](C)N(C(=O)NC(C)C)C[C@H]1C	-7	0	-8
Cc1noc(C)c1NC(=O)N(C)C[C@@H]1OCCCC[C@@H](C)Oc2ccc(NC(=O)Nc3cccc4ccccc34)cc2C(=O)N([C@@H](C)CO)C[C@@H]1C	nt	nt	38*
C[C@@H]1CCCCO[C@@H](CN(C)Cc2ccc(C(F)(F)F)cc2)[C@@H](C)CN([C@@H](C)CO)C(=O)c2cc(NS(C)(=O)=O)ccc2O1	nt	0	-13
Cc1noc(C)c1NC(=O)Nc1ccc2c(c1)CC(=O)N([C@H](C)CO)C[C@H](C)[C@@H](CN(C)C(=O)Nc1ccc3c(c1)OCO3)O2	3	0	-5
COc1cccc(NC(=O)N2CC3(C2)[C@@H](c2ccccc2)[C@@H](CO)N3C(=O)C2CCCC2)c1	1	0	-2
COc1cccc(CC(NC(C)=O)C(=O)NC2CCN(S(=O)(=O)c3ccc(F)cc3)CC2)c1OC (centres undefined)	10	nt	6
COc1ccc(NC(=O)Nc2ccc3c(c2)C(=O)N([C@@H](C)CO)C[C@H](C)[C@@H](CN(C)S(=O)(=O)c2cccs2)O3)cc1	1	-2	-7
C[C@@H]1CN([C@@H](C)CO)C(=O)c2cc(NC(=O)C3CCCCC3)ccc2O[C@@H]1CN(C)Cc1ccc(Oc2ccccc2)cc1	nt	-1	nt
C/C(CC(=O)Nc1ccc2c(c1)OCCO2)=N\NC(=O)Cc1ccccc1	0	nt	-1
CN(C)C(=O)C[C@H]1C[C@H]2c3cc(NC(=O)C4CCOCC4)ccc3O[C@H]2[C@H](CO)O1	2	0	6
CCOC(=O)c1c(-c2ccc(C)cc2)csc1NC(=O)CCN1CC(C)OC(C)C1 (centres undefined)	20*	0	2
COc1ccc(COC(=O)C2=C(C)NC(=O)NC2c2ccccc2)cc1 (centres undefined)	12	0	19
COc1ccc(Nc2c(-c3ccc(OC)cc3)nc3cnccn23)cc1	-2	1	2
Cc1ccc(S(=O)(=O)N[C@@H]2C=C[C@H](CC(=O)NCc3ccc(Cl)c(Cl)c3)O[C@H]2CO)cc1	1	0	5
C[C@H](CO)N1C[C@H](C)[C@@H](CN(C)C(=O)Nc2ccc3c(c2)OCO3)Oc2ccc(NC(=O)Nc3cccc4ccccc34)cc2CC1=O	7	0	-3
COCC(=O)Nc1ccc2c(c1)C(=O)N(C)[C@@H]1CC[C@@H](CC(=O)N3CCc4ccccc4C3)O[C@@H]1CO2	-1	0	-3
COc1ccc(S(=O)(=O)N2CCCCN3[C@H](C2)[C@@H](c2ccc(C#CC(C)C)cc2)[C@@H]3CO)cc1	16*	-1	-25
N#C[C@H]1[C@H](c2ccccc2-c2ccccc2)[C@@H](CO)N1C(=O)Cc1cccnc1	-1	0	35*
C[C@H](CO)N1C[C@H](C)[C@H](CN(C)CC2CCCCC2)OCCCC[C@H](C)Oc2ccc(NS(=O)(=O)c3ccccc3)cc2C1=O	2	0	-9
O=C(C[C@H]1CC[C@@H]2[C@H](COC[C@@H](O)CN2Cc2nccs2)O1)NCc1ccc(-c2ccccc2)cc1	-1	0	34*
O=C(NC1CCCC1)N1CCCCN2[C@H](CO)[C@@H](c3ccc(-c4cncnc4)cc3)[C@@H]2C1	-3	0	34*
COc1ccc2c3c([nH]c2c1)[C@H](CO)N(C(=O)c1ccncc1)CC31CN(C(=O)C2CCC2)C1	0	0	0
Cc1ccc(-c2cnc3c(c2)C(=O)N([C@@H](C)CO)C[C@@H](C)[C@@H](CN(C)C(=O)c2cccnc2)O3)cc1	4	0	8
